Data on 87 molecules can be found in ChEMBL document CHEMBL1124354, “Potential antiatherosclerotic agents. 6. Hypocholesterolemic trisubstituted urea analogues” (J Med Chem, 1989).

Assay [1] addresses T1, Sterol O-acyltransferase 1 (Rattus norvegicus) (UniProt O70536).
T1 sequence (whole entry): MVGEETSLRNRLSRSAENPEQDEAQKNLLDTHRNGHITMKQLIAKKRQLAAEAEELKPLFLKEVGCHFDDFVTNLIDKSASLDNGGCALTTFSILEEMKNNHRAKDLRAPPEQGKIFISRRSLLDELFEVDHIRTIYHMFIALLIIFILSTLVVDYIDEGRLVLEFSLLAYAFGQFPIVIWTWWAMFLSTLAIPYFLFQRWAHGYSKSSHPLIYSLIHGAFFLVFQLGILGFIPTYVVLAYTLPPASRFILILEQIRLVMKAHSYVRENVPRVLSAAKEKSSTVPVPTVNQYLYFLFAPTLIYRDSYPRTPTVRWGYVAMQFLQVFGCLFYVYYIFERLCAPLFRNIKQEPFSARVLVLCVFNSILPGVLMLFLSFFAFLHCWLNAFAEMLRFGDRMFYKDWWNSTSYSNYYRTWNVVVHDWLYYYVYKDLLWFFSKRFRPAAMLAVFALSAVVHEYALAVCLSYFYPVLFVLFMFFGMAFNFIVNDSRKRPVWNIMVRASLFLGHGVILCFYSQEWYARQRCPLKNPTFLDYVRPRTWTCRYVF
In words: In vitro percentage inhibition against acyl coenzyme A:cholesterol acyltransferase derived from rat adrenals. Also noted: concentration or dose not given beside the values. Particulars: concentration not given here. In a few lines: (§1)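 Rat adrenal 1000g supernatant (microsomal ACAT) in 0.2 M KH2PO4 pH 7.4 with BSA; test compound at final 5.2 µg/mL, preincubated 37 °C 10 min; [14C]oleoyl-CoA (0.4 µCi) added, 37 °C 30 min. Cholesteryl ester separated by TLC, scintillation counted; mean percent inhibition against compound-free control.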

The target of assay [2] is T1, Sterol O-acyltransferase 1 (Rattus norvegicus). The experiment in a line: In vitro percentage inhibition against Acyl coenzyme A:cholesterol acyltransferase derived from rat adrenals. The conditions noted are these: concentration not given here. Also noted: concentration or dose not given beside the values. The method, boiled down:
as §1

Assay [3] shares this target. In words: Liver hypolipidemic activity in rats. Format: functional. The method, boiled down:
(§2)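 Male CD-1 Sprague-Dawley rats, 140–150 g, fed 1% cholesterol/0.5% cholic acid diet with compound admixed at 0.01% (about 10 mg/kg/day) for 7 days. Serum and liver cholesterol measured by Technicon autoanalyzer methods; expressed as percent of control.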

Assay [4] has the same target. In words: Serum hypolipidemic activity in rats. Format: functional. In a few lines:
as §2

For orientation: inhibition means the relative decrease from the control value, in per cent.

For the molecule `CCCCN(Cc1ccccc1)C(=O)Nc1ccc(Cl)c(Cl)c1`, in assay [1], the inhibition turned out to be 96%.
Turning to `CCCCN(CCCC)C(=O)Nc1cccc(Br)c1`, the inhibition in assay [2] stood at 86%.
On the same count and under the same terms, the figure for `CN(C(=O)Nc1cc(Cl)ccc1Cl)c1ccccc1` is 48%.
Take `CCCCN(Cc1ccccc1)C(=O)Nc1cccc(C(F)(F)F)c1`: the inhibition in assay [1] came out at 86%. The same molecule showed an LS in assay [3] of 104%. Also, in assay [4], the SS stood at 84%.
In the case of `CCCCN(CCCC)C(=O)Nc1ccccc1Br`, the inhibition in assay [1] came out at 51%.
On to `CCCCN(Cc1ccccc1)C(=O)Nc1cc(C)cc(C)c1`, for which the inhibition in assay [1] was 94%. Besides, in assay [3], the LS was determined as 75%. This molecule yielded an SS in assay [4] of 93%.
`O=C(Nc1ccccc1Br)N(Cc1ccccc1)Cc1ccccc1`: the inhibition in assay [1] came out at 94%.
Take `CCN(C(=O)Nc1ccccc1C)c1ccccc1`: the inhibition in assay [2] came out at 9%.
With `CCCCN(CCCC)C(=O)Nc1ccccc1C`, in assay [1], the inhibition was determined as 62%. In addition, the LS in assay [3] came out at 111%. The SS in assay [4] was determined as 81%.
In the case of `CCCCCCCC/C=C/CCCCCCCCN(Cc1ccc(CCCC)cc1)C(=O)Nc1ccc(C)cc1C` (stereo in doubt; 160), the inhibition in assay [2] turned out to be 42%.
On the same count and under the same terms, the figure for `O=C(Nc1ccc(Cl)c(Cl)c1)N(Cc1ccccc1)Cc1ccccc1` is 95%.
Consider `CCCCN(Cc1ccccc1)C(=O)Nc1c(Cl)cc(Cl)cc1Cl`, for which the inhibition in assay [1] was 88%. The LS in assay [3] turned out to be 32%. The SS in assay [4] was 48%.
For `CCCCN(CCCC)C(=O)Nc1cccc(SC)c1`, the inhibition in assay [1] is 85%.
Regarding `CCCCN(CC(c1ccccc1)C1CCCCC1)C(=O)Nc1ccc(C)cc1C` (stereo not given), the inhibition in assay [2] worked out at 74%.
Same read-out and setting: in the case of `CCCCN(CCCC)C(=O)Nc1cccc(Cl)c1Cl` it was 85%; in that of `CCCCN(CCCCC1CCCCC1)C(=O)Nc1ccc(C)cc1C`, 40%.
Turning to `CCN(CC)C(=O)Nc1ccc(C)cc1C`, the inhibition in assay [1] is 18%.
For the molecule `CCc1cccc(CC)c1NC(=O)N(Cc1ccccc1)Cc1ccccc1`, the inhibition in assay [2] was 72%.
Same read-out and setting: the figure for `CCCCN(CCCC)C(=O)Nc1ccc([N+](=O)[O-])cc1Cl` is 87%; for `Cc1ccc(Cl)cc1NC(=O)NCc1ccccc1` it is 33%; for `O=C(Nc1cccc(Cl)c1Cl)N(Cc1ccccc1)Cc1ccccc1` it is 80%.
For the molecule `CCCCN(Cc1ccccc1)C(=O)Nc1ccc(C)c(C)c1`, in assay [1], the inhibition came to 87%.
With `CCCCN(CCCC)C(=O)Nc1ccc(I)cc1`, the inhibition in assay [2] worked out at 83%.
On the same count and under the same terms, in the case of `CCCCN(CCCC)C(=O)Nc1ccc([N+](=O)[O-])cc1` it was 75%.
As for `CCCCN(Cc1ccccc1)C(=O)Nc1cc(OC)c(OC)c(OC)c1`, the inhibition in assay [1] was 74%.
On the same count and under the same terms, the figure for `CCCCN(Cc1ccccc1)C(=O)Nc1cc(Cl)ccc1OC` is 81%.
On to `C=CCN(CC=C)C(=O)Nc1ccc(C)cc1C`, for which the inhibition in assay [1] is 43%.
Still for that read-out and setting: the figure for `COc1ccc(NC(=O)N(Cc2ccccc2)Cc2ccccc2)cc1` is 72%.
Turning to `CCCCN(CCCC)C(=O)Nc1ccc(C)c(C)c1`, the inhibition in assay [2] came to 49%.
As to `CCCCN(Cc1ccccc1)C(=O)Nc1cc(Cl)c(N)c(Cl)c1`, in assay [2], the inhibition was 61%.
On to `O=C(Nc1ccc(Br)cc1)N(Cc1ccccc1)Cc1ccccc1`, for which the inhibition in assay [1] came to 80%.
For the molecule `Cc1ccc(C)c(NC(=O)N(Cc2ccccc2)Cc2ccccc2)c1`, the inhibition in assay [2] was found to be 89%.
As to `O=C(Nc1ccc(Cl)cc1)N(Cc1ccccc1)c1ccccc1`, the inhibition in assay [1] was 68%. In assay [3], this molecule registered an LS of 102%. Further, in assay [4], the SS was found to be 67%.
Regarding `CCCCN(C)C(=O)Nc1ccc(Cl)c(Cl)c1`, the inhibition in assay [1] is 64%.
On the same count and under the same terms, the figure for `CCCCN(CCCC)C(=O)Nc1ccc(C(C)C)cc1` is 76%.
As to `CCCCN(Cc1ccccc1)C(=O)Nc1cc(Cl)cc(Cl)c1`, the inhibition in assay [1] turned out to be 91%. In assay [3], this molecule came in with an LS of 107%. Also, the SS in assay [4] came out at 120%.
As to `CSc1ccc(NC(=O)N(Cc2ccccc2)Cc2ccccc2)cc1`, in assay [2], the inhibition amounted to 67%.
In the case of `Cc1ccc(NC(=O)N(C(C)C)C(C)C)c(C)c1`, the inhibition in assay [1] is -1%.
`CCCCCCCCCCCN(CCCCCCCCCCC)C(=O)Nc1ccc(C)cc1C`: the inhibition in assay [2] came to 49%.
In the case of `Cc1ccc(NC(=O)N(CC(C)C)CC(C)C)c(C)c1`, in assay [1], the inhibition was 80%.
The same measure, in the same setting: in the case of `CC(=O)c1cccc(NC(=O)N(Cc2ccccc2)Cc2ccccc2)c1` it was 81%.
As for `COc1ccccc1NC(=O)N(Cc1ccccc1)Cc1ccccc1`, in assay [2], the inhibition was found to be 91%.
For the molecule `O=C(Nc1ccc(Cl)cc1)N(Cc1ccccc1)Cc1ccccc1`, the inhibition in assay [1] amounted to 78%.
Same read-out and setting: the figure for `Cc1ccc(NC(=O)N(C)C)c(C)c1` is -7%; for `CCCCN(Cc1ccccc1)C(=O)Nc1cc(Cl)ccc1O` it is 86%.
Take `Cc1cccc(NC(=O)N(Cc2ccccc2)Cc2ccccc2)c1`: in assay [1], the inhibition came out at 89%.
Turning to `Cc1ccccc1NC(=O)N(Cc1ccccc1)Cc1ccccc1`, the inhibition in assay [1] was 77%.
On the same count and under the same terms, the figure for `O=C(Nc1ccccc1Cl)N(Cc1ccccc1)Cc1ccccc1` is 88%.
`Cc1cccc(Cl)c1NC(=O)N(Cc1ccccc1)Cc1ccccc1`: the inhibition in assay [2] stood at 84%.
As for `CCCCN(CCCC)C(=O)Nc1cc(Cl)ccc1C`, the inhibition in assay [1] was determined as 75%.
As for `O=C(Nc1ccc(Br)cc1Br)N(Cc1ccccc1)c1ccccc1`, the inhibition in assay [1] is 82%.
For the molecule `O=C(O)c1ccc(NC(=O)N(Cc2ccccc2)Cc2ccccc2)cc1`, in assay [1], the inhibition came out at 14%.
For `CCCCN(CC(C)(c1ccccc1)c1ccccc1)C(=O)Nc1ccc(C)cc1C`, the inhibition in assay [2] was 97%.
On the same count and under the same terms, in the case of `CCCCN(CCCC)C(=O)Nc1ccc(C(C)=O)cc1` it was 55%.
On to `CCCCN(CCCC)C(=O)Nc1c(C)cccc1C`, for which the inhibition in assay [1] was found to be 85%.
Regarding `CCCCN(Cc1ccccc1)C(=O)Nc1cccc(C)c1C`, the inhibition in assay [1] was 86%.
With `O=C(Nc1ccc(Cl)c(C(F)(F)F)c1)N(Cc1ccccc1)Cc1ccccc1`, in assay [2], the inhibition was 92%.
For the molecule `CCCCN(CCC(c1ccccc1)c1ccccc1)C(=O)Nc1ccc(C)cc1C`, the inhibition in assay [2] worked out at 53%.
Turning to `CCCCN(CCCC)C(=O)Nc1ccc(Cl)cc1C`, the inhibition in assay [1] was determined as 88%.
With `Cc1ccc(NC(=O)NCc2ccccc2)c(C)c1`, in assay [2], the inhibition is 35%.
For `CCCN(CCC)C(=O)Nc1ccc(C)cc1C`, the inhibition in assay [1] was 8%.
`O=C(Nc1cc(F)ccc1F)N(Cc1ccccc1)Cc1ccccc1`: the inhibition in assay [2] came out at 72%.
For `O=C(Nc1cccc([N+](=O)[O-])c1)N(Cc1ccccc1)Cc1ccccc1`, the inhibition in assay [1] is 81%.
As for `CCC(C)N(C(=O)Nc1ccc(C)cc1C)C(C)CC` (stereo not given), in assay [2], the inhibition amounted to 78%.
Regarding `O=C(Nc1ccc(I)cc1)N(Cc1ccccc1)Cc1ccccc1`, the inhibition in assay [1] was 85%.
Still for that read-out and setting: in the case of `COc1ccc(OC)c(NC(=O)N(Cc2ccccc2)Cc2ccccc2)c1` it was 88%.
For `O=C(Nc1cc(Cl)ccc1Cl)N(Cc1ccccc1)Cc1ccccc1`, the inhibition in assay [2] was found to be 82%.
The same measure, in the same setting: the figure for `Cc1cccc(C)c1NC(=O)N(Cc1ccccc1)Cc1ccccc1` is 56%.
Still for that read-out and setting: in the case of `CCCCN(Cc1ccccc1)C(=O)Nc1ccccc1[N+](=O)[O-]` it was 37%.
Consider `CCCCN(CCC12CC3CC(CC(C3)C1)C2)C(=O)Nc1ccc(C)cc1C`, for which the inhibition in assay [2] stood at 56%.
With `CCCCN(Cc1ccccc1)C(=O)Nc1cccc(Cl)c1OC`, in assay [1], the inhibition worked out at 85%.
Still for that read-out and setting: the figure for `COc1cccc(NC(=O)N(Cc2ccccc2)Cc2ccccc2)c1` is 87%.
For the molecule `CCCCCCCCCN(CCCCCCCCC)C(=O)Nc1ccc(C)cc1C`, in assay [2], the inhibition was determined as 90%.
In the case of `CCCCOc1ccc(NC(=O)N(Cc2ccccc2)Cc2ccccc2)cc1`, the inhibition in assay [1] was 90%.
Same read-out and setting: the figure for `CCCCN(CCCC)C(=O)Nc1cccc(C)c1C` is 88%.
On to `O=C(Nc1ccc(Cl)cc1Cl)N(Cc1ccccc1)Cc1ccccc1`, for which the inhibition in assay [2] was determined as 83%.
Turning to `Cc1ccc(NC(=O)N(Cc2ccccc2)Cc2ccccc2)cc1`, the inhibition in assay [1] came out at 87%.
Regarding `O=C(Nc1c(Cl)cccc1Cl)N(Cc1ccccc1)Cc1ccccc1`, in assay [2], the inhibition was found to be 89%.
On to `CCCCN(Cc1ccccc1)C(=O)Nc1cccc(C)c1`, for which the inhibition in assay [1] was determined as 92%.
As for `CCCCN(Cc1ccccc1)C(=O)Nc1cc(C)ccc1C`, in assay [1], the inhibition was determined as 93%.
Take `CCCCC(CC)CN(CC(CC)CCCC)C(=O)Nc1ccc(C)cc1C` (stereo not given): the inhibition in assay [2] worked out at 86%.
Regarding `CCCCN(CCCC)C(=O)Nc1c(C)cc(C)cc1C`, the inhibition in assay [1] stood at 74%.
The same measure, in the same setting: the figure for `CCCCN(CCCC)C(=O)Nc1ccc(F)cc1` is 56%.
On the same count and under the same terms, the figure for `CCCCN(Cc1ccccc1)C(=O)Nc1cccc(Cl)c1` is 89%.
Take `CCc1cccc(C)c1NC(=O)N(Cc1ccccc1)Cc1ccccc1`: the inhibition in assay [2] turned out to be 74%.
As to `CCCCN(CCCC)C(=O)Nc1ccc(C)cc1`, the inhibition in assay [1] came out at 80%.
As for `CCCCN(Cc1ccccc1)C(=O)Nc1ccc(C(=O)O)cc1C`, the LS in assay [3] stood at 88%. In addition, in assay [4], the SS is 76%.
